Data published in ChEMBL document CHEMBL2321693, “Optimizing solubility and permeability of a biopharmaceutics classification system (BCS) class 4 antibiotic drug using lipophilic fragments disturbing the crystal lattice” (J Med Chem, 2013).

Tests used:
[1] = Efflux ratio of permeability from basolateral to apical side to apical to basolateral side in human Caco2 cells; type: ADME, cell-based; settings: Caco-2
[2] = Apparent permeability of the compound from apical to basolateral side in human Caco2 cells at pH 6.5/7.4 by LC-MS/MS analysis; type: ADME, cell-based; settings: Caco-2, pH 6.5
Procedure, shortened: (§1)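 Caco-2 monolayers ([…] cells seeded on polycarbonate inserts, 0.4 μm pores), kept in 90% air/10% CO2. Transport run at 37 °C across a 6.5/7.4 pH gradient, started by adding 10 μM drug to the donor side. Papp = (ΔQ/Δt)/(A·C0), from steady-state flux, filter area and initial donor concentration. LC-MS/MS quantitation. Mean ± SD of triplicates.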

[3] = Apparent permeability of the compound from basolateral to apical side in human Caco2 cells by LC-MS/MS analysis; type: ADME, cell-based; settings: Caco-2; procedure, shortened: as §1
[4] = Apparent solubility of the compound in fasted state simulated intestinal fluid at pH 6.5 by shake flask method relative to ciprofloxacin; type: physicochemical; settings: simulated gi fluid
Procedure, shortened: (§2)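 Small-scale shake flask. Excess solid in 500 μL medium (n = 3): USP pH 7.4 phosphate buffer, or pH 6.5 phosphate buffer or FaSSIF per Galia. Supernatant assayed by LC-MS/MS.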

[5] = Apparent solubility of the compound in phosphate buffer at pH 7.4 by shake flask method relative to ciprofloxacin; type: physicochemical; procedure, shortened: as §2
[6] = Apparent solubility of the compound in phosphate buffer at pH 6.5 by shake flask method relative to ciprofloxacin; type: physicochemical; procedure, shortened: as §2

Row | Compound | efflux ratio [1] | Papp A→B [2] [×10⁻⁶ cm/s] | Papp B→A [3] [×10⁻⁶ cm/s] | fold change (FC) [4] | fold change (FC) [5] | fold change (FC) [6]
1 | O=C(OCc1ccccc1)c1cn(C2CC2)c2cc(N3CCNCC3)c(F)cc2c1=O | 18 | 6.42 | 116 | – | – | –
2 | CCOC(=O)c1cn(C2CC2)c2cc(N3CCNCC3)c(F)cc2c1=O [CIPROFLOXACIN ETHYL ESTER] | 7 | 3.45 | 24.3 | 2 | 2 | 2
3 | CCCCOC(=O)c1cn(C2CC2)c2cc(N3CCNCC3)c(F)cc2c1=O | 13 | 4.95 | 65.9 | 10 | 4 | 27
4 | CC(C)OC(=O)c1cn(C2CC2)c2cc(N3CCNCC3)c(F)cc2c1=O | 7 | 4.69 | 35.2 | 0.5 | 0.5 | 0.5
5 | CCCOC(=O)c1cn(C2CC2)c2cc(N3CCNCC3)c(F)cc2c1=O | 146 | 0.43 | 62.8 | 0.5 | 0.5 | 0.5
6 | COC(=O)c1cn(C2CC2)c2cc(N3CCNCC3)c(F)cc2c1=O | 19 | 1.01 | 19.7 | 111 | 48 | 66
7 | CCCCCCOC(=O)c1cn(C2CC2)c2cc(N3CCNCC3)c(F)cc2c1=O | 19 | 13.9 | 264 | – | – | –
